Published values of several laboratories.
Each line is one published result; the experiments were not run side by side.
Organism: Escherichia coli
Observed: microbial growth

SMILES	assay	system	setting	MIC
Cc1[nH]c(C(=O)Nc2ccc(C(=O)NCC(=O)O)cc2N2CC[C@@H](NC(=O)OC(C)(C)C)C2)c(Cl)c1Cl	broth dilution	ATCC25922		> 32 µg/mL
COc1cc(Cc2cnc(N)nc2N)cc(OC)c1OC	broth dilution	ATCC25922		8 µg/mL
Cl.N[C@@H]1CCN(c2cc(C(=O)NCC(=O)O)ccc2NC(=O)c2cc(Br)c(Br)[nH]2)C1	broth dilution	ATCC25922		> 32 µg/mL
Cc1nn(-c2ccccc2)c2c1C(c1ccc(O)cc1)N(C(=O)c1ccncc1)N2 (stereo not drawn)		MTCC739	24 h	16 µg/mL
CC(O)CSc1nnc(COc2ccc(Cl)cc2Br)n1-c1ccccc1 (stereo not drawn)				20500 µg/mL
C[C@@H](O)[C@H]1C(=O)N2C(C(=O)O)=C(S[C@@H]3CN[C@H](C(=O)Nc4cccc(C(=O)O)c4)C3)[C@H](C)[C@H]12	broth dilution			≤ 0.125 µg/mL
O=C(O)c1cn(C2CC2)c2cc(N3CCNCC3)c(F)cc2c1=O		K12, MG1655		2 µM
C[C@H]1[C@H](NC(=O)/C(=N\OC(C)(C)C(=O)O)c2csc(N)n2)C(=O)N1S(=O)(=O)O	broth dilution			≤ 0.06 µg/mL
CN(C)[C@@H]1C(O)=C(C(N)=O)C(=O)[C@@]2(O)C(O)=C3C(=O)c4c(O)cccc4[C@@](C)(O)[C@H]3C[C@@H]12	broth dilution	ATCC25922		16 µg/mL
COc1ccc(C2c3c(C)nn(-c4ccccc4)c3NN2C(=O)c2ccncc2)cc1 (stereo not drawn)		MTCC739	24 h	32 µg/mL
Cc1[nH]c(C(=O)Nc2ccc(C(=O)NCc3n[nH]c(=O)o3)cc2N2CCNCC2)c(Cl)c1Cl.Cl	broth dilution	ATCC25922		> 32 µg/mL
O=C(C=Cc1ccc(O)c(O)c1)OCc1ccccc1	broth dilution	ATCC25922		8 µg/mL
C[C@H]1COc2c(N3CCN(C)CC3)c(F)cc3c(=O)c(C(=O)O)cn1c23		BW25113		0.16 µg/mL
Cc1[nH]c(C(=O)Nc2ccc(C(=O)NCC(=O)O)cc2N2CC[C@@H](N)C2)c(Cl)c1Cl.Cl	broth dilution	ATCC25922		> 32 µg/mL
Cc1nn(-c2ccccc2)c2c1C(c1cncs1)N(C(=O)c1ccncc1)N2 (stereo not drawn)		MTCC739	24 h	64 µg/mL
O=C(C=Cc1ccc(O)c(O)c1)Oc1ccccc1	broth dilution	ATCC25922		8 µg/mL
CC(O)CSc1nnc(-c2ccccc2)n1-c1ccccc1 (stereo not drawn)				11000 µg/mL
CC1(C)S[C@@H]2[C@H](NC(=O)[C@H](N)c3ccccc3)C(=O)N2[C@H]1C(=O)O	broth dilution	ATCC25922		4 µg/mL
Cc1nn(-c2ccccc2)c2c1C(c1ccc([N+](=O)[O-])cc1)N(C(=O)c1ccncc1)N2 (stereo not drawn)		MTCC739	24 h	32 µg/mL
CC(O)CSc1nnc(-c2cc3c(ccc4ccccc43)o2)n1-c1ccccc1 (stereo not drawn)				16000 µg/mL
CC(C)(O/N=C(\C(=O)N[C@@H]1C(=O)N2C(C(=O)[O-])=C(C[n+]3ccccc3)CS[C@H]12)c1csc(N)n1)C(=O)O	broth dilution			0.125 µg/mL
O=C(N[C@H](CO)[C@H](O)c1ccc([N+](=O)[O-])cc1)C(Cl)Cl			24 h	2.5 to 5 µM
Cc1[nH]c(C(=O)Nc2ccc(-c3n[nH]c(=O)o3)cc2N2CC[C@H](N)C2)c(Cl)c1Cl.Cl	broth dilution	ATCC25922		8 µg/mL
NCC[C@H](O)C(=O)N[C@@H]1C[C@H](N)[C@@H](O[C@H]2O[C@H](CN)[C@@H](O)[C@H](O)[C@H]2O)[C@H](O)[C@H]1O[C@H]1O[C@H](CO)[C@@H](O)[C@H](N)[C@H]1O	broth dilution			≤ 1 µg/mL
CC(C)(C)OC(=O)N[C@H]1CCN(c2cc(C(=O)NCC(=O)O)ccc2NC(=O)c2cc(Br)c(Br)[nH]2)C1	broth dilution	ATCC25922		> 32 µg/mL
Cc1nn(-c2ccccc2)c2c1C(c1ccc(N(C)C)cc1)N(C(=O)c1ccncc1)N2 (stereo not drawn)		MTCC739	24 h	> 100 µg/mL
Cl.O=C(O)CNC(=O)c1ccc(NC(=O)c2cc(Br)c(Br)[nH]2)c(N2CCNCC2)c1	broth dilution	ATCC25922		> 32 µg/mL
C[C@@H](O)[C@H]1C(=O)N2C(C(=O)O)=C(S[C@@H]3CN[C@H](C(=O)N(C)C)C3)[C@H](C)[C@H]12	broth dilution	ATCC25922	20 h	< 0.5 µg/mL
Cc1[nH]c(C(=O)Nc2ccc(-c3n[nH]c(=O)o3)cc2N2CCC[C@H](N)C2)c(Cl)c1Cl.Cl	broth dilution	ATCC25922		16 µg/mL
CO/N=C(\C(=O)N[C@@H]1C(=O)N2C(C(=O)[O-])=C(C[N+]3(C)CCCC3)CS[C@H]12)c1csc(N)n1	broth dilution			≤ 0.06 µg/mL
